# Source: PubChem (several laboratories)
# Only some compounds are listed: those with a hit (about 0.85% of all), similar ones and a draw of the others.
# OXTR agonist = agonists of human oxytocin receptor; CHO-OTR cells, Fluo-8 calcium fluorescence; normalized: DMSO 0%, oxytocin 100%; activation, % at 3 µM; 320,000 tested, 0.32% active; P30559;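 active = activation above the mean of all tested compounds plus 3 SD, cutoff set per screening run, cut at about 20% in these data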;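 also: peak over basal fluorescence ratio from a 100 s FLIPR kinetic read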
# V1R ag counter = activates human V1a receptor in oxytocin agonist counter-screen | activation, % at 3 µM | P37288 | CHO-V1R cells, Fluo-8 calcium fluorescence, agonist mode; 0% DMSO, 100% 3 nM vasopressin | 320,000 tested, 0.25% active;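 active = activation above the mean activation of all tested compounds plus 3 SD, per screening run, cut at about 20% in these data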;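 also: signal is peak over basal fluorescence ratio across a 100 second FLIPR read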
# Target sequence (P37288 whole entry, looked up): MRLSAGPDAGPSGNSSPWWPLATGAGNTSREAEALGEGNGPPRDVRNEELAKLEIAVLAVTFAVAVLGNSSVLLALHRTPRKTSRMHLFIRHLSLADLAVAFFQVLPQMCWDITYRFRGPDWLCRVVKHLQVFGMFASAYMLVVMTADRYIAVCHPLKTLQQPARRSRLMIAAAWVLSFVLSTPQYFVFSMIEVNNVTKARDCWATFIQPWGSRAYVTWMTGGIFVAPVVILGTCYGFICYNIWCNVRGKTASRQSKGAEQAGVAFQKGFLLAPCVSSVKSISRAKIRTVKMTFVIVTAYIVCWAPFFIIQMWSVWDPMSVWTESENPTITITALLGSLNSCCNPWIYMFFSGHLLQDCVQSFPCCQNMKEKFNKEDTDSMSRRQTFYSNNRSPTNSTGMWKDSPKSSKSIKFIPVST
# CRFBP-R2 agonist = agonists of human CRF-binding protein/CRF-R2 receptor complex | activation, % at 13.2 µM | HEK293 CRF-R2/CRF-BP, calcium dye fluorescence (FLIPR); percent of saturating CRF peptide response | 350,000 tested, 0.46% active;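 active = activation of at least 50%, plus an integration ratio under a set limit after plate pattern correction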;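 also: plate controls were neutral control wells without compound for no effect and CRF at EC100 for full effect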
# TRPML3 ag = human mucolipin-3 channel agonism. HEK293 TRPML3-YFP, Fluo-8 calcium fluorescence; 100% = the carbachol control signal. activation, % at 3 µM. 220,000 tested, 0.29% active. AID 1448;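 active = activation above its plate's cutoff, the mean activation of the plate's test wells plus 3 SD, cut at about 12% in these data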;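 also: 0% = DMSO only wells and 100% = carbachol wells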
#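 system = HEK293 cells stably carrying human TRPML3-YFP | doses = one concentration, 3 µM nominal, 0.3% DMSO | timing = dye loading 1 h 37 °C then 30 min ambient, 125 s read | detection = Fluo-8 calcium dye fluorescence, ex 470-495, em 515-575 nm | benchmarks = high control carbachol 87 µM, low control DMSO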
# OXTR potentiator = potentiators of human oxytocin receptor; P30559; CHO-OTR cells, Fluo-8 calcium fluorescence, potentiator mode; 0% = oxytocin EC15, 100% = EC100; activation, % at 3 µM; 320,000 tested, 0.061% active;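 active = activation above that plate's cutoff, the mean activation of tested compounds plus 3 SD, cut at about 6.6% in these data, passing the limit was not always enough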;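 also: 100% uses oxytocin at 75 nM as the full agonist control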
#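 assay system = CHO-OTR cells, human receptor | schedule = compound 6 min at room temperature before oxytocin, 100 s read | detection = Fluo-8 intracellular calcium fluorescence, ex 470-495, em 515-575 nm | evaluation = normalized max/min fluorescence ratio, % activation | control set = EC15 oxytocin alone as 0%, 75 nM oxytocin (EC100) as 100%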
# zfTRPN1 agonist = agonists of zebrafish TRPN1 channel; HEK293 zebrafish TRPN1-YFP, Fluo-8 calcium fluorescence; 100% = response to 87 µM carbachol; activation, % at 3 µM; 220,000 tested, 0.18% active;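 active = activation above its plate's cutoff, the mean activation of test wells on that plate plus 3 SD, cut at about 19% in these data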;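 also: 0% = DMSO alone and 100% = 87 µM carbachol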
#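 System: zebrafish TRPN1-YFP in HEK293 cells / Dosing: 3 µM single point / Timing: dye loading 1 h at 37 °C, then 30 min room temperature / Signal: Fluo-8 calcium fluorescence, excitation 470-495 nm, emission 515-575 nm / Read-out basis: percent activation from peak over basal fluorescence ratio, control-normalized / Control set: high carbachol 87 µM, low DMSO alone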
# Active calls of the source: *; · = no result shown.
SMILES,OXTR agonist,V1R ag counter,CRFBP-R2 agonist,TRPML3 ag,OXTR potentiator,zfTRPN1 agonist
CCN(CC)c1ccc(/C=c2/sc3nnc(-c4ccccc4C)n3c2=O)cc1,4.3,5.2,132.6*,1.6,-8.7,4.0
COc1ccc(C(C)NC(=S)NCc2ccc(F)cc2)cc1 (configuration not stated),8.9,8.9,3.2,·,-16.2,·
Cc1ccc(S(=O)(=O)N2CCCc3ccccc32)cc1,·,·,1.1,·,·,·
Cc1cccc(C)c1NC(=O)C(=O)NCCOc1ccc(Cl)cc1,22.2*,18.8,11.7,1.0,-22.0,4.2
O=C(Nc1cc(S(=O)(=O)N2CCCCC2)ccc1O)c1ccccc1NS(=O)(=O)c1ccc(F)cc1,-2.3,-0.5,71.5*,1.1,-9.9,1.1
CCOc1ccc(NS(=O)(=O)c2ccc(NC(=S)NC(=O)CC(C)C)cc2)cc1,20.4*,22.9*,18.6,3.1,-20.1,6.8
Cc1nnc(SCC(=O)c2cc(C)n(C3CC3)c2C)s1,-0.7,-0.7,51.8*,4.0,3.5,0.7
CCn1c(SCC(=O)N(C)c2c(N)n(Cc3ccccc3)c(=O)[nH]c2=O)nnc1-c1cccs1,·,·,3.1,·,·,·
Cc1ccc(C(=O)O)cc1-c1ccc(C=C2C(=O)c3ccccc3C2=O)o1,1.1,2.5,74.6*,0.4,-1.2,-0.6
CCCCN(C)C(=O)C1CCN(Cc2cccc(OCc3ccccc3)c2)CC1,0.5,1.6,-1.3,·,-13.1,·
CCC[C@@H]1C[C@@H](C(=O)NC(C(C)Cl)[C@H]2O[C@H](SC)[C@H](O)[C@@H](O)[C@H]2O)N(C)C1 (some centres not stated),0.2,0.3,-0.1,·,5.5,·
O=C(CCCN=C1NS(=O)(=O)c2ccccc21)OCC(=O)c1ccc(F)cc1,20.3*,23.1*,22.0,·,-8.8,·
O=c1oc2c(CN3CCCCC3)c(O)ccc2cc1-c1nc2ccccc2[nH]1,·,·,97.4*,·,·,·
CCOc1ccccc1N(CC(=O)N1CCOCC1)S(=O)(=O)c1ccc(SC)cc1,·,·,109.1*,198.5*,·,57.5*
O=C(NNC(=S)NC(=O)c1ccccc1)c1ccc([N+](=O)[O-])cc1,34.3*,33.5*,40.1,·,-21.9,·
O=c1[nH]cccc1-c1nc2ccccc2[nH]1,0.5,2.1,3.3,·,-7.6,·
Clc1ccc(-c2nnc3sc(-c4ccc(Br)o4)nn23)c(Cl)c1,-1.1,-0.7,-1.1,1.1,-4.6,1.1
Cc1[nH]c2ccccc2c1/C=N/Nc1ccc([N+](=O)[O-])cc1S(=O)(=O)Nc1ccc(Cl)cc1,-0.2,0.5,108.8*,0.8,-5.9,-0.8
CC(C)CN1CCN(C(=O)CCc2nnc(Cc3c[nH]c4ccccc34)o2)[C@@H](C)C1=O,·,·,-0.2,·,·,·
Cc1nnc(SCC(=O)c2cc(C)n(-c3ccc4c(c3)OCO4)c2C)s1,10.1,5.7,62.9*,16.8*,-11.6,27.3*
c1ccc(CNc2nc(-c3ccccc3)nc3ccccc23)cc1,-1.1,0.8,0.0,·,0.5,·
Clc1ccc(-c2nnc3sc(-c4ccc(Br)o4)nn23)cc1,4.5,6.3,52.5*,0.6,-11.7,-0.2
Cc1sc(NC(=S)NC(=O)c2ccccc2)c(C#N)c1C,1.4,0.7,-0.8,0.4,-17.0,-1.2
CC(C)=CCC[C@](C)(O)C1CC[C@]2(C)C1[C@H](O)CC1[C@@]3(C)CC[C@H](O[C@@H]4O[C@H](CO)[C@@H](O)[C@H](O)[C@H]4O[C@@H]4O[C@H](CO)[C@@H](O)[C@H](O)[C@H]4O)C(C)(C)C3CC[C@]12C (some centres not stated),70.1*,38.1*,1.2,·,-12.3,·
CCOc1ccc(-c2c(C(=O)N/N=C(\C)c3ccco3)nnn2-c2nonc2N)cc1,25.8*,23.1*,-0.6,·,-19.1,·
O=C(Nc1ccccc1)Nc1cccc(C(F)(F)F)c1,8.8,11.3,2.0,14.3*,-11.0,24.2*
O=C(O)CN1C(=O)/C(=C\c2cn(CC(=O)N3CCOCC3)c3ccccc23)SC1=S,3.9,4.1,69.3*,2.4,-5.6,5.1
CC(S(=O)(=O)c1ccccc1)S(=O)(=O)c1ccccc1,·,·,6.3,·,·,·
COc1ccc(/C=C2/SC(c3ccc(C)cc3)=NC2=O)cc1OC,3.2,1.6,35.5,1.1,-26.5,4.2
CN1C(=O)[C@H]2[C@@H](/C=C/c3ccccc3)N3C(=O)CN(Cc4ccc(-c5ccccc5)cc4)C(=O)[C@@]3(Cc3ccccc3)[C@H]2C1=O,0.4,0.5,1.5,·,-1.8,·
